Results: ChEMBL document CHEMBL1121480, “Conversion of ergolines to hexahydro- and octahydrobenzo[f]quinolines (depyrroloergolines)” (1980)

Columns and labels:
Assay type in all cases: functional
[1] = system: Rattus norvegicus; test: Evaluated for the prolactin inhibition at the dose 50 ug/kg administered intraperitoneally; details: ip
Summary of the method: (§1)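 Reserpinized male rats given 50 μg/kg ip; serum prolactin (ng/mL) measured by the method of Clemens et al. against vehicle controls; % inhibition from treated vs control means; mean ± SEM of 10 rats; significance versus control.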

[2] = system: Rattus norvegicus; test: Evaluated for the Average turns per first 15 minutes after administration of 1 mg/kg intraperitoneally; details: route intraperitoneal
[3] = system: Rattus norvegicus; test: Evaluated for the rat turning after administration of 1 mg/kg intraperitoneally; details: route intraperitoneal
[4] = system: Rattus norvegicus; test: Evaluated for the prolactin inhibition at the dose 50 ug/kg administered intraperitoneally (treatment); summary of the method: as §1

Structure (SMILES) | inhibition in vivo at 0.05 mg/kg [1] [%] | Average turns/first 15 min [2] | Rat turning [3] [%] | serum prolactin level [4] [ng/mL]
CC1=C[C@@H]2c3cccc4[nH]cc(c34)C[C@H]2N(C)C1 [AGROCLAVINE] | 63 | 95 | 100 | 11.7
CC1=C[C@@H]2c3ccccc3CC[C@H]2N(C)C1.O=C(O)C(=O)O [DEPYRROLO AGROCLAVINE] | 9 | 0 | 0 | 35.2
C[C@@H](CO)NC(=O)C1C=C2c3ccccc3CC[C@H]2N(C)C1 (some centres undefined) [DEPYRROLO ERGONOVINE] | -24 | 0 | 0 | 28.4
CCCN1C[C@H](CSC)C[C@@H]2c3ccccc3CC[C@H]21.O=C(O)C(=O)O [DEPYRROLO PERGOLIDE] | 35 | 48 | 67 | 11.6
C[C@@H](CO)NC(=O)[C@@H]1C=C2c3cccc4[nH]cc(c34)C[C@H]2N(C)C1.O=C(O)/C=C\C(=O)O [ERGONOVINE MALEATE] | 36 | 0 | 0 | 11.7
CCCN1C[C@H](CSC)C[C@@H]2c3cccc4[nH]cc(c34)C[C@H]21 [PERGOLIDE] | 95 | 102 | 100 | 1.6
